Laboratory results taken from ChEMBL document CHEMBL1141626, “Thiosemicarbazones active against Clostridium difficile” (2008).
Values after ≈ are worked out from the molar mass of the structure shown.

Columns and labels:
Assay type in all cases: functional
Staphylococcus aureus [1] = assay: Antimicrobial activity against methicillin-resistant Staphylococcus aureus E1 after 24 hrs
Method in brief: (§1)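 MIC by dilution in nutrient broth. Anaerobic organisms were incubated in an anaerobic cabinet. Controls were the same organisms incubated without test compound.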

Cutibacterium acnes [2] = assay: Antimicrobial activity against Propionibacterium acnes C5 after 48 hrs; method in brief: as §1
Staphylococcus aureus [3] = assay: Antimicrobial activity against Staphylococcus aureus ATCC 6538 after 24 hrs; conditions: ATCC 6538, 24 h; method in brief: as §1
Clostridioides difficile [4] = assay: Antimicrobial activity against Clostridium difficile Z162 after 48 hrs
Method in brief: (§2)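 Anaerobes incubated in an anaerobic cabinet for broth MIC determination. Drug-free incubations of the same organisms served as controls. Value is the minimum inhibitory concentration.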

[5] = system: Staphylococcus epidermidis; assay: Antimicrobial activity against Staphylococcus epidermidis 4 after 24 hrs; method in brief: as §1
Staphylococcus aureus [6] = assay: Antimicrobial activity against Staphylococcus aureus H1 after 24 hrs; method in brief: as §1
Clostridioides difficile [7] = assay: Antimicrobial activity against Clostridium difficile NCTC 11204 after 48 hrs; conditions: NCTC 11204, 48 h; method in brief: as §2
[8] = system: Staphylococcus epidermidis; assay: Antimicrobial activity against Staphylococcus epidermidis NCTC 11047 after 24 hrs; conditions: NCTC 11047, 24 h; method in brief: as §1
Clostridioides difficile [9] = assay: Antimicrobial activity against Clostridium difficile Z229 after 48 hrs; method in brief: as §2
Staphylococcus aureus [10] = assay: Antimicrobial activity against Staphylococcus aureus K1 after 24 hrs; method in brief: as §1
[11] = system: Staphylococcus epidermidis; assay: Antimicrobial activity against Staphylococcus epidermidis 9 after 24 hrs; method in brief: as §1
Cutibacterium acnes [12] = assay: Antimicrobial activity against Propionibacterium acnes B5 after 48 hrs; method in brief: as §2
Clostridioides difficile [13] = assay: Antimicrobial activity against Clostridium difficile O27 after 48 hrs; method in brief: as §2
Staphylococcus aureus [14] = assay: Antimicrobial activity against methicillin-resistant Staphylococcus aureus A1 after 24 hrs; method in brief: as §1
Cutibacterium acnes [15] = assay: Antimicrobial activity against Propionibacterium acnes C3 after 48 hrs; method in brief: as §1
Cutibacterium acnes [16] = assay: Antimicrobial activity against Propionibacterium acnes NCTC 737 after 48 hrs; conditions: NCTC 737, 48 h; method in brief: as §1
Staphylococcus aureus [17] = assay: Antimicrobial activity against methicillin-resistant Staphylococcus aureus C3 after 24 hrs; method in brief: as §1

Compound	MIC (Staphylococcus aureus [1]) [µg/mL]	MIC (Cutibacterium acnes [2]) [µg/mL]	MIC (Staphylococcus aureus [3]) [µg/mL]	MIC (Clostridioides difficile [4]) [µg/mL]	MIC [5] [µg/mL]	MIC (Staphylococcus aureus [6]) [µg/mL]	MIC (Clostridioides difficile [7]) [µg/mL]	MIC [8] [µg/mL]	MIC (Clostridioides difficile [9]) [µg/mL]	MIC (Staphylococcus aureus [10]) [µg/mL]	MIC [11] [µg/mL]	MIC (Cutibacterium acnes [12]) [µg/mL]	MIC (Clostridioides difficile [13]) [µg/mL]	MIC (Staphylococcus aureus [14]) [µg/mL]	MIC (Cutibacterium acnes [15]) [µg/mL]	MIC (Cutibacterium acnes [16]) [µg/mL]	MIC (Staphylococcus aureus [17]) [µg/mL]
CC(C)NC(=S)N/N=C/C=C/c1ccco1	> 256	64 (≈ 270 µM)	> 256	> 256	> 256	> 256	> 256	> 256	128 (≈ 539 µM)	> 256	> 256	> 256	64 (≈ 270 µM)	> 256	1 (≈ 4.21 µM)	32 (≈ 135 µM)	> 256
CNC(=S)N/N=C/C=C/c1ccc([N+](=O)[O-])o1	64 (≈ 252 µM)	64 (≈ 252 µM)	32 (≈ 126 µM)	32 (≈ 126 µM)	32 (≈ 126 µM)	16 (≈ 62.9 µM)	64 (≈ 252 µM)	32 (≈ 126 µM)	16 (≈ 62.9 µM)	> 256	64 (≈ 252 µM)	1 (≈ 3.93 µM)	32 (≈ 126 µM)	64 (≈ 252 µM)	1 (≈ 3.93 µM)	16 (≈ 62.9 µM)	64 (≈ 252 µM)
CC(C)(C)NC(=S)N/N=C/c1ccc([N+](=O)[O-])o1	> 256	16 (≈ 59.2 µM)	64 (≈ 237 µM)	128 (≈ 474 µM)	> 256	> 256	128 (≈ 474 µM)	128 (≈ 474 µM)	16 (≈ 59.2 µM)	64 (≈ 237 µM)	> 256	32 (≈ 118 µM)	> 256	> 256	16 (≈ 59.2 µM)	64 (≈ 237 µM)	> 256
CCNC(=S)N/N=C/C=C/c1ccco1	> 256	32 (≈ 143 µM)	> 256	> 256	> 256	> 256	> 256	> 256	64 (≈ 287 µM)	> 256	> 256	> 256	64 (≈ 287 µM)	> 256	32 (≈ 143 µM)	16 (≈ 71.7 µM)	> 256
CN[C@H](CC(C)C)C(=O)N[C@H]1C(=O)N[C@@H](CC(N)=O)C(=O)N[C@H]2C(=O)N[C@H]3C(=O)N[C@H](C(=O)N[C@H](C(=O)O)c4cc(O)cc(O)c4-c4cc3ccc4O)[C@H](O)c3ccc(c(Cl)c3)Oc3cc2cc(c3O[C@@H]2O[C@H](CO)[C@@H](O)[C@H](O)[C@H]2O[C@H]2C[C@](C)(N)[C@H](O)[C@H](C)O2)Oc2ccc(cc2Cl)[C@H]1O [VANCOMYCIN]	–	–	1.5 (≈ 1.04 µM)	–	–	–	0.5 (≈ 0.345 µM)	–	–	–	–	–	0.75 (≈ 0.518 µM)	–	–	0.5 (≈ 0.345 µM)	–
CC(C)(C)NC(=S)N/N=C/C=C/c1ccco1	> 256	1 (≈ 3.98 µM)	> 256	> 256	> 256	> 256	> 256	> 256	64 (≈ 255 µM)	> 256	> 256	64 (≈ 255 µM)	64 (≈ 255 µM)	> 256	4 (≈ 15.9 µM)	64 (≈ 255 µM)	> 256
